Data set [1] in a line: Clearance in Wistar rat at 10 mg/kg, po and 3 mg/kg, iv. The following applies: in vivo. The data set is classed as ADME, organism-based. The method, boiled down:
(§1)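 Rat pharmacokinetics. Oral dose 10 mg/kg in 0.1% HPMC. IV dose 3 mg/kg in 40% DMA/40% PEG/20% saline. Clearance, half-life, Vdss and oral bioavailability derived from the plasma profiles.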

A short description of data set [2]: Volume of distribution at steady state in Wistar rat at 10 mg/kg, po and 3 mg/kg, iv. The data set is classed as ADME, organism-based. The following applies: in vivo, read-out: Vdss. The method, boiled down: as §1
Data set [3] is described as follows: Half life in Wistar rat at 10 mg/kg, po and 3 mg/kg, iv. It is filed as ADME, organism-based. The following applies: in vivo. Summed up: as §1
The nature of data set [4]: Cytotoxicity against mouse BA/F3 cells expressing TEL-Jak2 after 72 hrs by MTS assay. The data set is classed as functional. The note with it: BaF3, 72 h. Summed up: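 BaF3 TEL-Jak2 cells. Growth inhibition measured by MTS tetrazolium colorimetric read-out and reported as GI50.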
A general note: Tetrazolium dyes change colour on reduction, which living cells bring about.

The target of data set [5] is Tyrosine-protein kinase JAK2 (Homo sapiens, UniProt O60674). Description: Inhibition of Jak2 (unknown origin).
Sequence of Tyrosine-protein kinase JAK2 (O60674 whole entry): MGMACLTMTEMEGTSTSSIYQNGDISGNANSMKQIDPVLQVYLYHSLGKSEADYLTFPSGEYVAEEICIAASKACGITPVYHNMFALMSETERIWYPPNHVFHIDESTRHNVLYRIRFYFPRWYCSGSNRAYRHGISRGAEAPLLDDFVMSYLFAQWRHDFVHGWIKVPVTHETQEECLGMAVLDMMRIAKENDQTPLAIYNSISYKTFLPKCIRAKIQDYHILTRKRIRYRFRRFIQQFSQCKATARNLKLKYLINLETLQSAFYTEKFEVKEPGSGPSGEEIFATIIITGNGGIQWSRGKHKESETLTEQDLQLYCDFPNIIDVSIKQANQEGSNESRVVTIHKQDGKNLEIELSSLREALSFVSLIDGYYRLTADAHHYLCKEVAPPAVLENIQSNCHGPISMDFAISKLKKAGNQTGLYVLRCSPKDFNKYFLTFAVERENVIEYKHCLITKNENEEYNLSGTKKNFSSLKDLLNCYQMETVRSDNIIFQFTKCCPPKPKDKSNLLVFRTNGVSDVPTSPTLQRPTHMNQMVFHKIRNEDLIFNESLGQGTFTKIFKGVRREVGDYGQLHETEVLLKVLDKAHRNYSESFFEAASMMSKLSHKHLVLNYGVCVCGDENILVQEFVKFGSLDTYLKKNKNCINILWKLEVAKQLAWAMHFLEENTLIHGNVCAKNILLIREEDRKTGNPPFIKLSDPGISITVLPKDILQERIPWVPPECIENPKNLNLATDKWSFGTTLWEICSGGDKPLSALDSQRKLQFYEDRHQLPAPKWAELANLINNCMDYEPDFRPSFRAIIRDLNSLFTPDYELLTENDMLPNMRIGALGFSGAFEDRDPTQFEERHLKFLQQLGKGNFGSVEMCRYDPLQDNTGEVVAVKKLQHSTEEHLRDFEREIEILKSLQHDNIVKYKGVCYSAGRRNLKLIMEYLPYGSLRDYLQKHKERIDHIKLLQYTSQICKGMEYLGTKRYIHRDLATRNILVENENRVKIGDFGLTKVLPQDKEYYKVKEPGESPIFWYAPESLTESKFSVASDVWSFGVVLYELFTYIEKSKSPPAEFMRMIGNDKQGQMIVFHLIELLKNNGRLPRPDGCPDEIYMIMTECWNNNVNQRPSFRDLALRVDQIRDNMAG
Data set [6] has as its target T1, Tyrosine-protein kinase JAK3 (Homo sapiens, UniProt P52333).
T1 sequence (P52333 whole entry): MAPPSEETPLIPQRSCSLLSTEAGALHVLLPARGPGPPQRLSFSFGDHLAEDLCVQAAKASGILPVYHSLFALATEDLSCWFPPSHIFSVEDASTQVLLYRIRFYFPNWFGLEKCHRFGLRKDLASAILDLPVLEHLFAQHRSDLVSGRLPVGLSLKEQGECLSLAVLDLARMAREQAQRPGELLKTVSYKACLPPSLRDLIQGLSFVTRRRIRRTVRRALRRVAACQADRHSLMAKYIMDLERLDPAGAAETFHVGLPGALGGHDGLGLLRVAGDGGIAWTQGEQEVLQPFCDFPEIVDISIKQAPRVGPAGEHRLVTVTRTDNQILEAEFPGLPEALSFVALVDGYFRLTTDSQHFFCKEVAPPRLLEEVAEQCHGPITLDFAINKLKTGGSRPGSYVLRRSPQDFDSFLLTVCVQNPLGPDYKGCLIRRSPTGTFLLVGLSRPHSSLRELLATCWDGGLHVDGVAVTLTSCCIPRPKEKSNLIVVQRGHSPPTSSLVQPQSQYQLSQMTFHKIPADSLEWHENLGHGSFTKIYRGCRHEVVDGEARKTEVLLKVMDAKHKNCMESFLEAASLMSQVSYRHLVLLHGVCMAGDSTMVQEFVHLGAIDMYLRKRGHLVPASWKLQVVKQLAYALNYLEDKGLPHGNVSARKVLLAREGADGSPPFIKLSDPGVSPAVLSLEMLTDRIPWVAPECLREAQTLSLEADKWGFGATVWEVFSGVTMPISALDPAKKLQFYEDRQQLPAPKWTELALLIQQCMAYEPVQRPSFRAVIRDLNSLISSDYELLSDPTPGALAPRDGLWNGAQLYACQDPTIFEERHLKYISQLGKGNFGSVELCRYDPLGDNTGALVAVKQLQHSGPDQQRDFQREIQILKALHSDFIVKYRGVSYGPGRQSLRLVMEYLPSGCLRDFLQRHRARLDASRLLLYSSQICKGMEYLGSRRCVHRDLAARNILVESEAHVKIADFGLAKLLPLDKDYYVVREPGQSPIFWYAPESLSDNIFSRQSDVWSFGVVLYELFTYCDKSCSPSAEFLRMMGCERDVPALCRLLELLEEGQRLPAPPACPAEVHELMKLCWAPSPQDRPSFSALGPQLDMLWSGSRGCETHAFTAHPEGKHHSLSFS
Description: Inhibition of Jak3 (unknown origin).

Data set [7] deals with Tyrosine-protein kinase JAK1 (Homo sapiens, UniProt P23458). Description: Inhibition of Jak1 (unknown origin).
Sequence of Tyrosine-protein kinase JAK1 (P23458 whole entry): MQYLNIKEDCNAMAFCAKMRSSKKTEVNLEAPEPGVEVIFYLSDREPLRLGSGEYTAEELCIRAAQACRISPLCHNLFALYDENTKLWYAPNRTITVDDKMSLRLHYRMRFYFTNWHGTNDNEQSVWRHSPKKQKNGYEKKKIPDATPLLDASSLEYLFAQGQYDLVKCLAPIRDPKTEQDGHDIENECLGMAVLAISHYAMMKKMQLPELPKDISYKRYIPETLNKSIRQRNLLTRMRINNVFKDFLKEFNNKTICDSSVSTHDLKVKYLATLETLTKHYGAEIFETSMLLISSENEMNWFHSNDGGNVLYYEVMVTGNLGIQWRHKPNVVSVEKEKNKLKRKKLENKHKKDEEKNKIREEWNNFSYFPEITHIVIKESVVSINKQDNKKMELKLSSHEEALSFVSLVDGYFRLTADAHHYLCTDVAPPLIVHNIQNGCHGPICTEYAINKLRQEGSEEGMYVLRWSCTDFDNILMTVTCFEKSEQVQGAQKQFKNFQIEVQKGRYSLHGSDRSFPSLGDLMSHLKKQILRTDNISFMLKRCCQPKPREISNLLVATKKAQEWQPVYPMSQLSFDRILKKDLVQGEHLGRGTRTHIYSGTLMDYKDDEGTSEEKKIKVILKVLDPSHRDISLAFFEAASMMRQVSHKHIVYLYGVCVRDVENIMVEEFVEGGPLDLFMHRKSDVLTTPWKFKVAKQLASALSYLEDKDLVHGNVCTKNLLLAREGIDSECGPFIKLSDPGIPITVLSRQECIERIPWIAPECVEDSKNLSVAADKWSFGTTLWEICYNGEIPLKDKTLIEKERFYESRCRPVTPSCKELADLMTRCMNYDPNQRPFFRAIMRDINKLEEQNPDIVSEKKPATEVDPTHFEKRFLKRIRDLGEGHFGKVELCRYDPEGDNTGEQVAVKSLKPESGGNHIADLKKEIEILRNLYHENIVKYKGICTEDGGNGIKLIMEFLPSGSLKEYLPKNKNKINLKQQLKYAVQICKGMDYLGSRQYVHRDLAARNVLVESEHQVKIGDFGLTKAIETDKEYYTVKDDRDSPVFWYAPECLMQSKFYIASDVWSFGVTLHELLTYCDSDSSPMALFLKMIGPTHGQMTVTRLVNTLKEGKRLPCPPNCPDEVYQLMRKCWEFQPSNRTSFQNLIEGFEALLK
Data set [8] in a line: Half life in beagle dog at 2.5 mg/kg, iv. Further details: dose 2.5 mg/kg, route intravenous. It is filed as ADME, organism-based, Canis lupus familiaris. The following applies: in vivo. The method, boiled down:
(§2)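 Male beagle dogs. Oral dose 10 mg/kg in 0.1% HPMC, pH 2. IV dose 2.5 mg/kg in 20% TEG/D5W. […] Clearance, Vdss, half-life and oral bioavailability (F%) derived from the plasma profiles.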

A short description of data set [9]: Volume of distribution at steady state in beagle dog at 2.5 mg/kg, iv. Further details: dose 2.5 mg/kg, route intravenous. The note with it: in vivo, read-out: Vdss. It is filed as ADME, organism-based, Canis lupus familiaris. Summed up:
as §2

The subject of data set [10] is Canis familiaris. Description: AUC (0 to 12 hrs) in beagle dog at 10 mg/kg, po. The following applies: in vivo. The data set is classed as ADME, organism-based, Canis lupus familiaris, Plasma. Further details: time < 12 hr, dose 10 mg/kg, route oral. The method, boiled down:
as §2

Data set [11] is described as follows: Oral bioavailability in Wistar rat at 10 mg/kg. It is filed as ADME, organism-based. The following applies: in vivo. Summed up:
as §1

Data set [12] concerns Canis familiaris. Description: Oral bioavailability in beagle dog at 10 mg/kg. The data set is classed as ADME, organism-based, Canis lupus familiaris. The note with it: in vivo. Summed up: as §2
A short description of data set [13]: Half life in beagle dog at 10 mg/kg, po. The data set is classed as ADME, organism-based, Canis lupus familiaris. The following applies: in vivo. Further details: dose 10 mg/kg, route oral. Summed up:
as §2

`CC(Nc1nc(Nc2cn(C)cn2)c2cccnc2n1)c1ncc(F)cn1` (racemic): the clearance in data set [1] came out at 100 mL/min/kg. Besides, the Vd in data set [2] was 2.5 L/kg. In data set [3], this compound gave a half-life of 0.92 h. Moreover, in data set [4], halving of growth (GI50) required 40 nM. Besides, the IC50 came out at 33 nM in [5], 3780 nM in data set [6] and 131 nM in data set [7].

In data set [4], `C[C@H](Nc1nc(Nc2cn(C)cn2)c2cc(F)cnc2n1)c1ncc(F)cn1` returned a GI50 of 3100 nM. For the same compound, the values for the IC50 in data set [5] and in data set [6] were 490 nM and 30000 nM, respectively.

Consider `Cc1csc2c(Nc3cn(C)cn3)nc(N[C@@H](C)c3ncc(F)cn3)nc12`, for which the clearance in data set [1] amounted to 44 mL/min/kg. Further, the Vd in data set [2] was found to be 1.2 L/kg. For the same compound, in [3], the half-life is 0.64 h. The compound also yielded a GI50 in [4] of 37 nM. Moreover, the IC50 in [6] was determined as 3930 nM.

Compound `COc1ccc2c(Nc3cn(C)cn3)nc(NC(C)c3ncc(F)cn3)nc2c1` (racemic) gave a clearance in data set [1] of 110 mL/min/kg. For the same compound, the Vd in [2] was 6 L/kg. In addition, the half-life in data set [3] is 0.98 h. Besides, in data set [4], the GI50 came to 34 nM. The IC50 in data set [5] is 24 nM; in data set [6], 13200 nM.

Turning to `C[C@H](Nc1nc(Nc2cn(C)cn2)c2ccn(C3CC3)c2n1)c1ncc(F)cn1`, in [4], the GI50 is 56 nM. Moreover, the IC50 in data set [5] stood at 27 nM; in [6], 2460 nM; in [7], 29 nM.

In data set [4], `C[C@H](Nc1nc(Nc2cn(C)cn2)c2ccncc2n1)c1ncc(F)cn1` yielded a GI50 of 25 nM. For the same compound, the values for the IC50 in data set [5], in data set [6] and in [7] were 12 nM, 1820 nM and 28 nM, respectively.

`C[C@H](Nc1nc(Nc2cn(C)cn2)c2ccn(C)c2n1)c1ncc(F)cn1` displayed a GI50 in data set [4] of 34 nM. Besides, the results for the IC50 in data set [5], in [6] and in data set [7] were 27 nM, 7560 nM and 24 nM, respectively.

Compound `CC(Nc1nc(Nc2cn(C)cn2)c2cn[nH]c2n1)c1ncc(F)cn1` (racemic) yielded a GI50 in [4] of 110 nM. Further, the IC50 came to 50 nM in [5], 4620 nM in [6] and 22 nM in data set [7].

As to `C[C@H](Nc1nc(Nc2cn(C)cn2)c2cnn(C)c2n1)c1ncc(F)cn1`, the half-life in [8] was 6.2 h; in [3] it was 1.3 h; in data set [13], 7.7 h. In addition, the Vd worked out at 2.1 L/kg in data set [9] and 1.8 L/kg in data set [2]. The clearance in [1] was determined as 25 mL/min/kg. This compound had an AUC with Canis familiaris [10] of 49 µM·h. The same compound had a GI50 in data set [4] of 26 nM. The bioavailability in data set [11] was determined as 90%. Moreover, the values for the IC50 in data set [5], in data set [6] and in data set [7] were 15 nM, 1440 nM and 16 nM, respectively. The F in the data set on Canis familiaris [12] was 139%.

In the case of `C[C@H](Nc1nc(Nc2cn(C)cn2)c2ccccc2n1)c1ncc(F)cn1`, in data set [4], the GI50 worked out at 34 nM. Also, the IC50 is 3 nM in data set [5] and 14800 nM in data set [6].

Compound `C[C@H](Nc1ncc(Cl)c(Nc2cn(C)cn2)n1)c1ncc(F)cn1` registered a GI50 in data set [4] of 270 nM. The IC50 in data set [5] was 120 nM.

In [4], `C[C@H](Nc1nc(Nc2cn(C)cn2)c2nccnc2n1)c1ncc(F)cn1` had a GI50 of 530 nM. Moreover, the results for the half-maximal inhibitory concentration (IC50) in data set [5], in data set [6] and in data set [7] were 800 nM, more than 30000 nM and 1500 nM, respectively.

Turning to `COc1ccc2nc(NC(C)c3ncc(F)cn3)nc(Nc3cn(C)cn3)c2c1` (racemic), halving of growth in [4] (GI50) required 3000 nM. Further, the IC50 in [5] is 670 nM; in data set [6], more than 30000 nM.

As for `CC(Nc1nc(Nc2cn(C)cn2)c2[nH]ccc2n1)c1ncc(F)cn1` (racemic), halving of growth in [4] (GI50) required 99 nM. Moreover, the IC50 in [5] is less than 3 nM; in data set [6], 5880 nM.

With `CC(Nc1nc(Nc2cn(C)cn2)c2ccc(Cl)nc2n1)c1ncc(F)cn1` (racemic), in data set [4], the GI50 is 28 nM. Further, the IC50 in data set [5] is less than 3 nM; in [6], more than 30000 nM.

In general, half-life refers to the time needed for the level to fall by half in the phase considered. Higher therefore signals slow decline. As usually defined, the GI50 is the concentration that inhibits growth by half. Read a high GI50 as less potent growth inhibition. What is called IC50 is the point on the concentration scale where inhibition reaches its midpoint. Usually AUC stands for the area under the concentration-time curve, a measure of exposure. The term bioavailability denotes the share of a dose that reaches the circulation, judged against a reference dose that is usually intravenous. Low values mean little systemic uptake, high ones much systemic uptake.
